One may read the pEC50 as −log10 of the EC50, conventionally taken in molar units. The low end stands for a high EC50, the high end for a low EC50. As usually defined, the inhibition is the relative decrease from the control value, in per cent. A lower inhibition goes with little suppression. By pKd is commonly meant the Kd on a negative log10 scale, so that one unit is a factor of ten. Low readings indicate a high Kd, high ones a low Kd.

pEC50, pKd: −log10 of the molar value.

The test system of one test is MOLM-13. In words: cells. The following applies: Homo sapiens, MOLM-13, 48 h.
A further test deals with OCI-AML-3. Nature of the test: cells. The following applies: Homo sapiens, OCI-AML-3, 48 h.
The next test deals with MV4-11. In words: cells. The following applies: Homo sapiens, MV4-11, 48 h.
For the next test, the system named is NRK. In words: cells. The following applies: Rattus norvegicus, 48 h.
The test system of another test is H9c2. In words: cells. The following applies: Rattus norvegicus, H9c2, 48 h.
Test [1] concerns the target 1-phosphatidylinositol 3-phosphate 5-kinase (Homo sapiens) (UniProt Q9Y2I7). In words: Inhibition of biotinylated ligand binding to wild-type human partial length PIKFYVE (F1512 to C2098 residues) expressed in mammalian expression system at 50 nM measured after 1 hr by kinomescan assay relative to control.
The target in test [2] is Cyclin-dependent kinase 19 (Homo sapiens) (UniProt Q9BWU1). Nature of the test: Inhibition of biotinylated ligand binding to wild-type human partial length CDK11 (M1 to N360 residues) expressed in bacterial expression system at 50 nM measured after 1 hr by kinomescan assay relative to control. A digest of the protocol: (§1)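 T7 phage-tagged kinase lysates from E. coli BL21 were mixed with streptavidin beads carrying biotinylated ligand and 50 nM compound. Incubated 1 h at room temperature with shaking, washed, then eluted 30 min with 0.5 μM non-biotinylated ligand. Kinase was quantified by qPCR. POC = (test − positive)/(DMSO − positive) ×100, with a control compound as positive.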
Chain of Cyclin-dependent kinase 19 (Homo sapiens) (Q9BWU1 whole entry, the tested form may be a part): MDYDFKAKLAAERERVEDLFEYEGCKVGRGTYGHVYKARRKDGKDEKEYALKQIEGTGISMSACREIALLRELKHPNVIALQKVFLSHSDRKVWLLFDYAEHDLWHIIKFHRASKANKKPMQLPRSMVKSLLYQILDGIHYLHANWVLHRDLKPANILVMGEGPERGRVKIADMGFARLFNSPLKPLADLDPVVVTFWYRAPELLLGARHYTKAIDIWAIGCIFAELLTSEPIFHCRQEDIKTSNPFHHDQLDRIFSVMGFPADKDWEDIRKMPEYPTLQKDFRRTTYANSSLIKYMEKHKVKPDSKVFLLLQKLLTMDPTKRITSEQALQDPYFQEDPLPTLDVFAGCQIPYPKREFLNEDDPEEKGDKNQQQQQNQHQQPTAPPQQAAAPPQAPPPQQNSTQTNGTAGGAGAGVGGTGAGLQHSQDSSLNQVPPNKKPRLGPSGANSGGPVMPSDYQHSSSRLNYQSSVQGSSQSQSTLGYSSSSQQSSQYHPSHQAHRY

Test [3] addresses T1, Cyclin-dependent kinase 8 (Homo sapiens, UniProt P49336). In words: Inhibition of biotinylated ligand binding to wild-type human partial length CDK8 (M1 to T360 residues) expressed in Escherichia coli BL21 at 50 nM measured after 1 hr by kinomescan assay relative to control. A digest of the protocol: as §1
In test [4] the target is T1, Cyclin-dependent kinase 8. Nature of the test: Inhibition of biotinylated ligand binding to wild-type human partial length CDK8 (M1 to T360 residues) expressed in Escherichia coli BL21 measured after 1 hr by kinomescan assay.
Test [5] concerns the target Serine/threonine-protein kinase pim-2 (Homo sapiens) (UniProt Q9P1W9). Nature of the test: Inhibition of biotinylated ligand binding to wild-type human partial length PIM2 (M1 to E291 residues) expressed in bacterial expression system at 50 nM measured after 1 hr by kinomescan assay relative to control.
The target in test [6] is cAMP-dependent protein kinase catalytic subunit alpha (Homo sapiens) (UniProt P17612). In words: Inhibition of biotinylated ligand binding to wild-type human partial length PKAC-alpha (G10 to F351 residues) expressed in bacterial expression system at 50 nM measured after 1 hr by kinomescan assay relative to control.
Test [7] deals with Serine/threonine-protein kinase haspin (Homo sapiens) (UniProt Q8TF76). Nature of the test: Inhibition of biotinylated ligand binding to wild-type human partial length HASPIN (I452 to K798 residues) expressed in mammalian expression system at 50 nM measured after 1 hr by kinomescan assay relative to control.
Chain of Serine/threonine-protein kinase haspin (Homo sapiens) (Q8TF76 whole entry, the tested form may be a part): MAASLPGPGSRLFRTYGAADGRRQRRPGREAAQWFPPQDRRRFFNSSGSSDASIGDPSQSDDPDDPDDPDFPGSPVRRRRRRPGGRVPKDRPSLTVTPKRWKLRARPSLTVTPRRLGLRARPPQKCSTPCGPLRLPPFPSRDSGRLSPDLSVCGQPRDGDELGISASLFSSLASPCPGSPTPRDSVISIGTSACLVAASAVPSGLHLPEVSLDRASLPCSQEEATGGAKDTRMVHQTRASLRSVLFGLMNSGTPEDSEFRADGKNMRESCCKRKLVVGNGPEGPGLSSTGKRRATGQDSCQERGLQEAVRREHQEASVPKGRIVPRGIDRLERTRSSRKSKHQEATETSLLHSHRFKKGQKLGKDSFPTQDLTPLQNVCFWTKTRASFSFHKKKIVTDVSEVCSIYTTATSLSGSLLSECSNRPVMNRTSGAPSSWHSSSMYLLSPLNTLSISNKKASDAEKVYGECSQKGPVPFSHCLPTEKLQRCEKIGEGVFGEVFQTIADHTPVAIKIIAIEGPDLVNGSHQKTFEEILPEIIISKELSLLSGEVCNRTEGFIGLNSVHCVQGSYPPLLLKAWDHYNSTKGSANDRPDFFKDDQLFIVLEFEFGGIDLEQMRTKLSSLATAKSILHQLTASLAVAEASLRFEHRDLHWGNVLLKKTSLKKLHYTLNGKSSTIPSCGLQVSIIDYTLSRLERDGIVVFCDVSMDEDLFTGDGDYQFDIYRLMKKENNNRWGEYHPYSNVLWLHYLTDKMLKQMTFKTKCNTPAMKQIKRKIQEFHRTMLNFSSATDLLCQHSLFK
Test [8] has as its target Serine/threonine-protein kinase MAK (Homo sapiens) (UniProt P20794). In words: Inhibition of biotinylated ligand binding to wild-type human partial length MAK (M1 to P314 residues) expressed in bacterial expression system at 50 nM measured after 1 hr by kinomescan assay relative to control.
Test [9] deals with cAMP-dependent protein kinase catalytic subunit beta (Homo sapiens) (UniProt P22694). In words: Inhibition of biotinylated ligand binding to wild-type human full length PKAC-beta (M1 to F351 residues) expressed in bacterial expression system at 50 nM measured after 1 hr by kinomescan assay relative to control.
The target of test [10] is Citron Rho-interacting kinase (Homo sapiens) (UniProt O14578). In words: Inhibition of biotinylated ligand binding to wild-type human partial length CIT (M68 to E432 residues) expressed in bacterial expression system at 50 nM measured after 1 hr by kinomescan assay relative to control.
Test [11] has as its target Hormonally up-regulated neu tumor-associated kinase (Homo sapiens) (UniProt P57058). Nature of the test: Inhibition of biotinylated ligand binding to wild-type human partial length HUNK (A31 to K354 residues) expressed in bacterial expression system at 50 nM measured after 1 hr by kinomescan assay relative to control.
For test [12], the target named is Protein-tyrosine kinase 2-beta (Homo sapiens) (UniProt Q14289). Nature of the test: Inhibition of biotinylated ligand binding to wild-type human full length PYK2 (M1 to E967 residues) expressed in bacterial expression system at 50 nM measured after 1 hr by kinomescan assay relative to control.
Test [13] addresses Receptor-interacting serine/threonine-protein kinase 1 (Homo sapiens) (UniProt Q13546). Nature of the test: Inhibition of biotinylated ligand binding to wild-type human partial length RIPK1 (M1 to K305 residues) expressed in bacterial expression system at 50 nM measured after 1 hr by kinomescan assay relative to control. A digest of the protocol: (§2)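 Kinases expressed as tags on T7 phage grown in an E. coli BL21-derived host, with lysates cleared by centrifugation and filtration. Streptavidin beads carried biotinylated ligand and were blocked with biotin. Kinase, beads and compound were incubated in binding buffer (20% SeaBlock, 0.17x PBS, 0.05% Tween 20, 6 mM DTT) at room temperature for 1 h. Bound kinase was eluted with free ligand and quantified by qPCR. POC was set between DMSO (100%) and control compound (0%).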

Test [14] addresses Inhibitor of nuclear factor kappa-B kinase subunit epsilon (Homo sapiens) (UniProt Q14164). In words: Inhibition of biotinylated ligand binding to wild-type human full length IKKE (M1 to V716 residues) expressed in bacterial expression system at 50 nM measured after 1 hr by kinomescan assay relative to control. A digest of the protocol:
as §2

Test [15] deals with Phosphatidylinositol 5-phosphate 4-kinase type-2 gamma (Homo sapiens) (UniProt Q8TBX8). In words: Inhibition of biotinylated ligand binding to wild-type human partial length PIP5K2C (M1 to A421 residues) expressed in mammalian expression system at 50 nM measured after 1 hr by kinomescan assay relative to control. A digest of the protocol: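 Competition binding: compound (final 50 nM; 40x DMSO stocks) was incubated with kinase and biotinylated-ligand streptavidin beads in 20% SeaBlock, 0.17x PBS, 0.05% Tween 20 and 6 mM DTT at room temperature for 1 h. After washing, kinase was eluted with 0.5 μM non-biotinylated ligand for 30 min and measured by qPCR. Percent of control was referenced to DMSO (100%) and control compound (0%).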
Chain of Phosphatidylinositol 5-phosphate 4-kinase type-2 gamma (Homo sapiens) (Q8TBX8 whole entry, the tested form may be a part): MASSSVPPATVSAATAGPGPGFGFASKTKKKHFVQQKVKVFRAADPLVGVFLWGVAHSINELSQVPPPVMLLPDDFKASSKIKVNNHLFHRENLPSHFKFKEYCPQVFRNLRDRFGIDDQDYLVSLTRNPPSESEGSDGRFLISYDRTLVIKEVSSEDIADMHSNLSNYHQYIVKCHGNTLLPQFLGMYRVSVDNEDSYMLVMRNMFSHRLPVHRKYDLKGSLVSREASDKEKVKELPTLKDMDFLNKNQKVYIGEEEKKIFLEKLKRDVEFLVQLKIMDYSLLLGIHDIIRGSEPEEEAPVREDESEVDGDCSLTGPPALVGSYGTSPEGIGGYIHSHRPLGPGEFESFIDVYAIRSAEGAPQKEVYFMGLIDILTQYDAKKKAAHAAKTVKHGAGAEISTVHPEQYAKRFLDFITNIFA

T1 sequence (P49336 whole entry, the tested form may be a part): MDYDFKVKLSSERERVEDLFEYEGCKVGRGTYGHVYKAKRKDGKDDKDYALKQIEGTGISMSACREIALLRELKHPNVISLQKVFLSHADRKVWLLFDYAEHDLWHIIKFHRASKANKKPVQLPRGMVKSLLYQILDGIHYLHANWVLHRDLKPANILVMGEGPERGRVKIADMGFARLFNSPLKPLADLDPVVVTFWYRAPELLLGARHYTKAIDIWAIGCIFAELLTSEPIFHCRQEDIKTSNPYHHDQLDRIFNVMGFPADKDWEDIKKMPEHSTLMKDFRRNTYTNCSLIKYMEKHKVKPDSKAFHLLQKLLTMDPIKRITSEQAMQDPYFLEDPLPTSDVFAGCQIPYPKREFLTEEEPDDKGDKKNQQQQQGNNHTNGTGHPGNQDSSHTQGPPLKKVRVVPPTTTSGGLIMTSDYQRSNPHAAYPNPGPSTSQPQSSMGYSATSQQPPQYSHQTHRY
Chain of 1-phosphatidylinositol 3-phosphate 5-kinase (Homo sapiens) (Q9Y2I7 whole entry, the tested form may be a part): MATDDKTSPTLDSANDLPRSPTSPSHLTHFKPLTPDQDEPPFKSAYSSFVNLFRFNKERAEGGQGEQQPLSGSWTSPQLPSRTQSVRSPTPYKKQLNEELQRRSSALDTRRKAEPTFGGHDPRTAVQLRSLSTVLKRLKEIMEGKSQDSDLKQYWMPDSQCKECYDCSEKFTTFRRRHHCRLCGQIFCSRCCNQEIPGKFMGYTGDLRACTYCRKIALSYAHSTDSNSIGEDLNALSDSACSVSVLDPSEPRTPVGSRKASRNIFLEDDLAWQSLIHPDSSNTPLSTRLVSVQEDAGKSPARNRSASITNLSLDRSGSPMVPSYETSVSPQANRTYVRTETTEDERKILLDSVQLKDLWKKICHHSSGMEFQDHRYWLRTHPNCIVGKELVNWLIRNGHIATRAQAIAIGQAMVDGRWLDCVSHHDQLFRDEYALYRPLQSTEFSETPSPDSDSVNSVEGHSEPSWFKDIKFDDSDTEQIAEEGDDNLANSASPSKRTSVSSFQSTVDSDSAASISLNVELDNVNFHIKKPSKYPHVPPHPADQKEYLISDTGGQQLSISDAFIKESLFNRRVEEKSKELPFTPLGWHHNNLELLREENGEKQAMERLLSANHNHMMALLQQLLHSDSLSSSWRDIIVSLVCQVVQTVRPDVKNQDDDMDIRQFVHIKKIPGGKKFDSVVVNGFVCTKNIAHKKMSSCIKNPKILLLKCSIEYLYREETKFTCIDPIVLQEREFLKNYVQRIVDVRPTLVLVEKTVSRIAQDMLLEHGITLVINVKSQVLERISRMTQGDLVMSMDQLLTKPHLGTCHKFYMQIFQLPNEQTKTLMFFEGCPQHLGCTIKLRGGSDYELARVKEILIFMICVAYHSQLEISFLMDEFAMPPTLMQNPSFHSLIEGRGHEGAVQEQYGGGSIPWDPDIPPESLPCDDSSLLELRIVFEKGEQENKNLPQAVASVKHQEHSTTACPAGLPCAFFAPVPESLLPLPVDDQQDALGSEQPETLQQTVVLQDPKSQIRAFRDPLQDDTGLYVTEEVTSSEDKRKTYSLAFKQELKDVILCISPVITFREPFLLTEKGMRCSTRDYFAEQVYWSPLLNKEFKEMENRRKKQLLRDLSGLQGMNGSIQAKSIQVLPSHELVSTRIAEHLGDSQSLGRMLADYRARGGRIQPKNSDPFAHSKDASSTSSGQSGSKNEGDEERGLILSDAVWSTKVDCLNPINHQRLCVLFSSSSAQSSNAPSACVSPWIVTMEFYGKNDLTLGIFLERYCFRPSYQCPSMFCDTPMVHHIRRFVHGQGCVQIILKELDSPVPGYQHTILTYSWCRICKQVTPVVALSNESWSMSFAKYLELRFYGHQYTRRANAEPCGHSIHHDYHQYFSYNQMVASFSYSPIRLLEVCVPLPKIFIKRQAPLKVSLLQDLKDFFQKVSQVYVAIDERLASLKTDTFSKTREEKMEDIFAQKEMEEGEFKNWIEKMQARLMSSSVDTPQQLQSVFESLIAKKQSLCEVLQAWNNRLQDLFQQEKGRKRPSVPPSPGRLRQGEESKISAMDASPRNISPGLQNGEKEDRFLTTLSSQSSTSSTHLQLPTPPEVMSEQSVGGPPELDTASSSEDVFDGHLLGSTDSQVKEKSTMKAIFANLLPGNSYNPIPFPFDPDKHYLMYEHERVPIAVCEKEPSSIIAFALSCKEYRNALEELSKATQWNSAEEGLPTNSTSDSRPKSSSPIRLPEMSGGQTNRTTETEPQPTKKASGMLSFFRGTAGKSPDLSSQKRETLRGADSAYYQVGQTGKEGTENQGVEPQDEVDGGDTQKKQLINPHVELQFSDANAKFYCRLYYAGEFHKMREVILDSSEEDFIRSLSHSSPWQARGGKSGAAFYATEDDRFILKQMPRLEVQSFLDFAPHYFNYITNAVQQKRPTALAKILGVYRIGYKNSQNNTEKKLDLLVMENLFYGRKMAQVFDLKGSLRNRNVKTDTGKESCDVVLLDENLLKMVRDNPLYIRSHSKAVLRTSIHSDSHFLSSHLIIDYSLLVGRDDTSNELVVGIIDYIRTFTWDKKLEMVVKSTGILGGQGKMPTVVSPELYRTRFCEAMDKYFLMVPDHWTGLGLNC
Chain of Serine/threonine-protein kinase pim-2 (Homo sapiens) (Q9P1W9 whole entry, looked up, the tested form may be a part): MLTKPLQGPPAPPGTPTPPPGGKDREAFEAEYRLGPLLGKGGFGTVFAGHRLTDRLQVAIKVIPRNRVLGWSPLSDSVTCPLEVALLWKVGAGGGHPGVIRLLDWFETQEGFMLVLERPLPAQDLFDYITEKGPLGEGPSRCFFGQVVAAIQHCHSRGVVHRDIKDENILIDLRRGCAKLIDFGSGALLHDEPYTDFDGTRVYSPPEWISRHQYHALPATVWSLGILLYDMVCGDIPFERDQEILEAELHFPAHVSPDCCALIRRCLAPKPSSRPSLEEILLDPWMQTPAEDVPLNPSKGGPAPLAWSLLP

As to `CN(C)[C@@H]1CC[C@@]2(C)[C@@H](CC[C@@H]3[C@@H]2CC[C@]2(C)C(c4ccc5cnccc5c4)=CC[C@@H]32)C1`, the negative logarithm of the EC50 (pEC50) with MOLM-13 is 5.41; in the test with OCI-AML-3 it was 5.57; in the test with MV4-11 it was 5.39; with NRK, 5.15; in the test with H9c2, 4.90 to 5.19.
As for `CN(C)[C@@H]1CC[C@@]2(C)[C@@H](CC[C@@H]3[C@@H]2CC[C@]2(C)C(c4ccc5ccncc5c4)=CC[C@@H]32)C1`, the inhibition in [1], in [2], in test [3], in test [5], in test [6] and in [7] was above 80% in each case. In addition, the inhibition in [8], in test [9], in test [10], in [11] and in [12] was above 80% throughout. The compound further gave a pKd in test [4] of 7.74. Besides, the pEC50 with MOLM-13 was 5.05; in the test with OCI-AML-3, 5.12; in the test with MV4-11, 5.26; in the test with NRK, 4.94; in the test on H9c2, 4.60 to 4.90.
Take `CN(C)[C@@H]1CC[C@@]2(C)[C@@H](CC[C@@H]3[C@@H]2CC[C@]2(C)C(c4cncc(Cl)c4)=CC[C@@H]32)C1`: the inhibition in test [13], in [14], in [15], in [2] and in test [3] was above 80% each time. Also, the pKd in [4] was 7.89. The pEC50 was 4.95 in the test with MOLM-13; 5.12 in the test with OCI-AML-3; 5.07 with MV4-11; 4.69 in the test with NRK; 4.60 to 4.90 in the test on H9c2.
Consider `CN(C)[C@@H]1CC[C@@]2(C)[C@@H](CC[C@@H]3[C@@H]2CC[C@]2(C)C(c4cccnc4)=CC[C@@H]32)C1`, for which the pEC50 in the test with MOLM-13 is 4.99; in the test on OCI-AML-3, 5.00; in the test on MV4-11, 5.00; with NRK it was 4.53; in the test on H9c2, 4.30 to 4.60.

(Values after ChEMBL document CHEMBL4619723, “New CDK8 inhibitors as potential anti-leukemic agents - Design, synthesis and biological evaluation” (Bioorg Med Chem, 2020).)
